The results in this text go back to ChEMBL document CHEMBL2086283, “Novel 4-aminoquinoline-pyrimidine based hybrids with improved in vitro and in vivo antimalarial activity” (ACS Med Chem Lett, 2012).

Broadly, the IC50 is the concentration that inhibits the measured activity by half.

Activity calls are given as the source filed them. The calls are words filed in the database; no cut-off is given here.

The test system of series [1] is Plasmodium berghei. The series can be described thus: Antimalarial activity against Plasmodium berghei infected in mouse assessed as suppression in parasitemia at 100 mg/kg, po administered QD for 3 days measured on day 5 relative to control. Type of series: functional. A digest of the protocol: (§1)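 P. berghei-infected mice, 5 per group, dosed by oral gavage once daily on days 0, 1 and 2 postinfection, with a vehicle control arm. Mice were followed to day 28 postinfection for apparent toxicity, parasitemia and survival. Parasitemia suppression is expressed against mean vehicle-control parasitemia set as 100%, and cure is the number cured per 5 mice.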

For series [2], the system named is Plasmodium berghei. The experiment in a line: Antimalarial activity against Plasmodium berghei infected in mouse assessed as suppression in parasitemia at 100 mg/kg, po administered QD for 3 days measured on day 7 relative to control. Type of series: functional. A digest of the protocol:
as §1

In series [3] the test system is Mus musculus. The series can be described thus: Toxicity in mouse infected with Plasmodium berghei assessed as host survival at 100 mg/kg, po administered QD for 3 days measured on day 28. Details: dose 100 mg/kg, route oral. Particulars: in vivo, 72 h. Format: organism-based.
For series [4], the system named is Plasmodium berghei. The experiment in a line: Antimalarial activity Plasmodium berghei infected in mouse assessed as mean survival time at 100 mg/kg, po administered QD for 3 days (reference value: 15.2 days). Format: functional.
The subject of series [5] is Plasmodium berghei. The experiment in a line: Antimalarial activity Plasmodium berghei infected in mouse assessed as cure from infection at 100 mg/kg, po administered QD for 3 days measured on day 28. Format: functional, organism-based. Further details: dose 100 mg/kg. The gist of the method:
as §1

The test system of series [6] is Vero. The experiment in a line: Cytotoxicity against african green monkey Vero cells up to 60 uM after 48 hrs by neutral red assay. Format: cell-based. Particulars: chlorocebus sabaeus. The gist of the method:
(§2)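 Mammalian cell cytotoxicity was measured as IC50 in Vero (monkey kidney fibroblasts), LLC-PK11 (pig kidney epithelial) and HepG2 (human hepatoma) cells. The highest concentration tested was 60 μM. Values are the mean of two independent experiments ± SD.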

A short description of series [7]: Cytotoxicity against pig LLC-PK11 cells up to 60 uM after 48 hrs by neutral red assay. Format: cell-based, Sus scrofa. Particulars: llc-pk11, 48 h. A digest of the protocol:
as §2

In series [8] the test system is HepG2. The experiment in a line: Cytotoxicity against human HepG2 cells up to 60 uM after 48 hrs by neutral red assay. Format: cell-based. Particulars: hepg2, 48 h. A digest of the protocol: as §2
The test system of series [9] is Vero. The series can be described thus: Cytotoxicity against african green monkey Vero cells after 48 hrs by neutral red assay. Particulars: chlorocebus sabaeus. Type of series: cell-based. A digest of the protocol: as §2
Series [10] is described as follows: Selectivity index, ratio of IC50 for african green monkey Vero cells to IC50 for chloroquine-sensitive Plasmodium falciparum D6. Type of series: toxicity, cell-based. Particulars: read-out: Ratio IC50. A digest of the protocol:
(§3)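 SI is the IC50 for cytotoxicity to Vero cells (monkey kidney fibroblasts) divided by the antimalarial IC50 against the named P. falciparum clone. Cytotoxicity was tested up to 60 μM.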

The subject of series [11] is Plasmodium falciparum. The series can be described thus: Antiplasmodial activity against chloroquine-resistant Plasmodium falciparum W2 infected in red blood cells up to 19 uM after 72 hrs by parasitic LDH assay. Type of series: functional, organism-based. The gist of the method: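 In vitro P. falciparum growth inhibition (D6 CQ-sensitive clone; W2 CQ-resistant clone). IC50 is the concentration giving 50% growth inhibition. Values are the average of two independent experiments ± SD. Highest concentration tested 19 μM.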

In series [12] the test system is Plasmodium falciparum. The series can be described thus: Antiplasmodial activity against chloroquine-sensitive Plasmodium falciparum D6 infected in red blood cells after 72 hrs by parasitic LDH assay. Format: functional, organism-based. Particulars: D6, 72 h.
Series [13] relates to Plasmodium falciparum. The experiment in a line: Antiplasmodial activity against chloroquine-resistant Plasmodium falciparum W2 infected in red blood cells after 72 hrs by parasitic LDH assay. Type of series: functional, organism-based. Particulars: W2, 72 h.
In series [14] the test system is Plasmodium falciparum. The experiment in a line: Ratio of chloroquine IC50 to compound IC50 for chloroquine-sensitive Plasmodium falciparum D6. Type of series: functional.
Series [15] relates to Plasmodium falciparum. The series can be described thus: Ratio of chloroquine IC50 to compound IC50 for chloroquine-resistant Plasmodium falciparum W2. Type of series: functional.
Series [16] in a line: Selectivity index, ratio of IC50 for african green monkey Vero cells to IC50 for chloroquine-resistant Plasmodium falciparum W2. Particulars: read-out: Ratio IC50. Type of series: toxicity, cell-based. The gist of the method:
as §3

Series [17] deals with Plasmodium berghei. The experiment in a line: Antimalarial activity against Plasmodium berghei infected in mouse assessed as suppression in parasitemia at 3.3 mg/kg, po administered QD for 3 days measured on day 5 relative to control. Format: functional. A digest of the protocol: as §1
Series [18] deals with Plasmodium berghei. The series can be described thus: Antimalarial activity against Plasmodium berghei infected in mouse assessed as suppression in parasitemia at 10 mg/kg, po administered QD for 3 days measured on day 5 relative to control. Format: functional. The gist of the method: as §1
Series [19] relates to Plasmodium berghei. The experiment in a line: Antimalarial activity against Plasmodium berghei infected in mouse assessed as suppression in parasitemia at 30 mg/kg, po administered QD for 3 days measured on day 5 relative to control. Format: functional. A digest of the protocol: as §1
Series [20] concerns Plasmodium berghei. The experiment in a line: Antimalarial activity against Plasmodium berghei infected in mouse assessed as suppression in parasitemia at 3.3 mg/kg, po administered QD for 3 days measured on day 7 relative to control. Format: functional. A digest of the protocol:
as §1

Series [21] concerns Plasmodium berghei. The experiment in a line: Antimalarial activity against Plasmodium berghei infected in mouse assessed as suppression in parasitemia at 10 mg/kg, po administered QD for 3 days measured on day 7 relative to control. Format: functional. The gist of the method:
as §1

Series [22] deals with Plasmodium berghei. The experiment in a line: Antimalarial activity against Plasmodium berghei infected in mouse assessed as suppression in parasitemia at 30 mg/kg, po administered QD for 3 days measured on day 7 relative to control. Type of series: functional. A digest of the protocol: as §1
Series [23] relates to Mus musculus. The series can be described thus: Toxicity in mouse infected with Plasmodium berghei assessed as host survival at 3.3 mg/kg, po administered QD for 3 days measured on day 28. Format: organism-based. Further details: dose 3.3 mg/kg, route oral. Particulars: in vivo, 72 h.
Series [24] has as its system Mus musculus. The experiment in a line: Toxicity in mouse infected with Plasmodium berghei assessed as host survival at 10 mg/kg, po administered QD for 3 days measured on day 28. Particulars: in vivo, 72 h. Further details: dose 10 mg/kg, route oral. Type of series: organism-based.
Series [25] deals with Mus musculus. The series can be described thus: Toxicity in mouse infected with Plasmodium berghei assessed as host survival at 30 mg/kg, po administered QD for 3 days measured on day 28. Type of series: organism-based. Further details: dose 30 mg/kg, route oral. Particulars: in vivo, 72 h.
For series [26], the system named is Plasmodium berghei. The series can be described thus: Antimalarial activity Plasmodium berghei infected in mouse assessed as mean survival time at 3.3 mg/kg, po administered QD for 3 days (reference value: 15.2 days). Type of series: functional.
Series [27] concerns Plasmodium berghei. The experiment in a line: Antimalarial activity Plasmodium berghei infected in mouse assessed as mean survival time at 10 mg/kg, po administered QD for 3 days (reference value: 15.2 days). Type of series: functional.
In series [28] the test system is Plasmodium berghei. The series can be described thus: Antimalarial activity Plasmodium berghei infected in mouse assessed as mean survival time at 30 mg/kg, po administered QD for 3 days (reference value: 15.2 days). Format: functional.
Series [29] concerns Plasmodium berghei. The experiment in a line: Antimalarial activity Plasmodium berghei infected in mouse assessed as cure from infection at 3.3 mg/kg, po administered QD for 3 days measured on day 28. Format: functional, organism-based. Details: dose 3.3 mg/kg. The gist of the method: as §1
Series [30] has as its system Plasmodium berghei. The experiment in a line: Antimalarial activity Plasmodium berghei infected in mouse assessed as cure from infection at 10 mg/kg, po administered QD for 3 days measured on day 28. Format: functional, organism-based. Further details: dose 10 mg/kg. A digest of the protocol:
as §1

In series [31] the test system is Plasmodium berghei. The experiment in a line: Antimalarial activity Plasmodium berghei infected in mouse assessed as cure from infection at 30 mg/kg, po administered QD for 3 days measured on day 28. Type of series: functional. The gist of the method: as §1
Series [32] has as its system Plasmodium falciparum. The series can be described thus: Ratio of artemesin IC50 to compound IC50 for chloroquine-sensitive Plasmodium falciparum D6. Type of series: functional.

Consider `CCN(CC)CCCC(C)Nc1ccnc2cc(Cl)ccc12` (stereo unspecified) [CHLOROQUINE], for which the Activity is given as 100% in series [1]; 100% in series [2]; “Non-toxic” in series [3]; “Non-toxic” in [6]; “Non-toxic” in [7]; “Non-toxic” in [8]. Further, the MST in series [4] is 28 days. The outcome in series [5] was inactive.

As to `CCc1nc(N)nc(N)c1-c1ccc(Cl)cc1` [PYRIMETHAMINE], in series [9], the 50% inhibitory concentration (IC50) was 18200 nM. Moreover, in [10], the selectivity ratio turned out to be 1820. Further, in series [11], the outcome was inactive.

Consider `CCN1CCN(c2nc(C)cc(NCCCNc3ccnc4cc(Cl)ccc34)n2)CC1`, for which the half-maximal inhibitory concentration (IC50) in [12] was 6 nM; in series [13], 60 nM. Besides, the “Ratio IC50” value in series [14] was 6; in [15], 6; in [32] it was 2. The selectivity ratio in [10] is over 10000; in series [16], over 1000. Further, the Activity in series [17] worked out at 20.1%; in series [18], 73.9%; in series [19], 100%; in [20], 19.1%; in series [21], 27.1%; in series [22], 100%. The Activity result is recorded as “Toxic” in series [23]; “Toxic” in series [24]; “Non-toxic” in series [25]; 20% in series [31]; “Non-toxic” in series [6]; “Non-toxic” in series [7]. In addition, the Activity result in series [8] is on record as “Non-toxic”. The MST in series [26] came to 20.2 days; in series [27] it was 15.2 days; in series [28] it was 27.2 days. The result in [29] and in series [30] was inactive.

Regarding `Cc1cc(NCCNc2ccnc3cc(Cl)ccc23)nc(N2CCN(C)CC2)n1`, the IC50 in [12] was 5 nM; in series [13], 30 nM. Moreover, the “Ratio IC50” value in [14] is reported as 6; in [15] it was 6; in [32], 2. Besides, the selectivity ratio in series [10] was over 12000; in [16] it was over 2000. For the same compound, the Activity in series [17] came out at 23.5%; in series [18], 97%; in series [19] it was 100%; in [20], 35.2%; in [21] it was 2%; in [22], 100%. The Activity result in series [23] is on record as “Toxic”; in [24], “Toxic”; in [25] it was “Non-toxic”; in series [31], 80%; in [6] it was “Non-toxic”; in series [7], “Non-toxic”. Besides, the Activity result in series [8] is on record as “Non-toxic”. In addition, the MST in series [26] was 19.2 days; in [27], 21.4 days; in series [28], 28 days. For the same compound, the result in series [29] and in series [30] was inactive.
